# Results published in ChEMBL document CHEMBL1124387, “Cardiotonic agents. 9. Synthesis and biological evaluation of a series of (E)-4,5-dihydro-6-[2-[4-(1H-imidazol-1-yl)phenyl]ethenyl]-3 (2H)-pyridazinones: a novel class of compounds with positive inotropic, antithrombotic, and vasodilatory activities for the treatment of congestive heart failure” (J Med Chem, 1989).
# What was measured:
# Canis familiaris [1] = assay: Hemodynamic activity in anesthetized dog as percent change in fore limb resistance from baseline (2.77 mmHg/mL/min) at 0.1 mg/kg administered intravenously; assay type: functional, Canis lupus familiaris; settings: route intravenous
# Method in brief: (§1)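 Acutely instrumented anesthetized dogs (n = 6), 30-min control period. Compound in 0.9% saline, or dilute HCl diluted with saline, at 0.1 mL/kg iv over 1 min. At least four ascending half-log doses, 10 min apart, one compound per animal. Recorded: LV dP/dtmax, heart rate, aortic pressure and forelimb resistance. Values are maximum response from control average ± SEM.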
# Canis familiaris [2] = assay: Hemodynamic activity in anesthetized dog as percent change in blood pressure from baseline (123 mmHg) at 0.001 mg/kg administered intravenously; assay type: functional, Canis lupus familiaris; settings: route intravenous; method in brief: as §1
# Homo sapiens [3] = organism: Homo sapiens; assay: In vitro inhibition of collagen stimulated platelet aggregation in human whole blood; assay type: functional
# Method in brief: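 Human whole blood from aspirin/NSAID-free fasted donors, read by impedance aggregometry 5 min after adding ADP or collagen. Aggregation expressed as % of control (2-6 replicates), plotted against log drug concentration; IC50 obtained by extrapolation.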
# Homo sapiens [4] = organism: Homo sapiens; assay: In vitro inhibition of collagen stimulated platelet aggregation in human thrombocyte enriched plasma; assay type: functional
# Method in brief: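 Human platelet-rich plasma from aspirin/NSAID-free donors, adjusted to 250 000 platelets/μL with platelet-poor plasma. Drug in DMSO/saline (1% DMSO final) was added before ADP or collagen, with doses set by titration. Read-out was aggregation extent (ADP, curve height) or rate (collagen, major slope) as % of saline control.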
# Canis familiaris [5] = assay: Hemodynamic activity in anesthetized dog as percent change from baseline (2271 mmHg/s) in left ventricular myocardial activity at 0.1 mg/kg administered intravenously; assay type: functional, Canis lupus familiaris, Heart left ventricle; settings: route intravenous
# Canis familiaris [6] = assay: Decrease in thrombus weight in anesthetized dog coronary artery; assay type: functional, Canis lupus familiaris
# Method in brief: (§2)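 Pentobarbital-anesthetized (32 mg/kg iv), ventilated dogs, allowed 30 min to stabilize. Continuous infusion of compound (1.0, 3.0 or 10.0 μg/kg/min) or saline began 15 min before 50 μA current was applied to an intraluminal electrode in the circumflex coronary artery. After 60 min of stimulation the animals were euthanized and the thrombus dissected and weighed. One treatment per animal.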
# Canis familiaris [7] = assay: Hemodynamic activity in anesthetized dog as percent change in left ventricular myocardial activity from baseline (2271 mmHg/s) at 0.01 mg/kg administered intravenously; assay type: functional, Canis lupus familiaris, Heart left ventricle; settings: route intravenous; method in brief: as §1
# Canis familiaris [8] = assay: Weight of thrombus after 60 min of 10 ug/kg/min; assay type: functional, Canis lupus familiaris
# Method in brief: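 Anesthetized adult dogs were given sodium pentobarbital (32 mg/kg iv), intubated and artificially respired, then allowed 30 min to stabilize after surgery. Circumflex coronary thrombosis was induced by delivering 50 μA through an intraluminal silver-coated copper electrode, which denuded the endothelium. Continuous drug or saline infusion began 15 min before current onset and ran throughout, with one treatment per animal. After 60 min of stimulation the thrombus was dissected and weighed.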
# Canis familiaris [9] = assay: Cardiovascular activity in presence of beta-adrenoceptor blockade in dogs as percent change in blood pressure from base line (109/88 mmHg) at 0.01 mg/kg dose given 15 min after nadolol; -10/-13; assay type: functional, Canis lupus familiaris
# Canis familiaris [10] = organism: Canis familiaris; assay: 50% increase in myocardial contractility (dP/dT max) in dogs; assay type: functional, Canis lupus familiaris, Myocardium; method in brief: as §1
# Canis familiaris [11] = assay: Hemodynamic activity in anesthetized dog as percent change in blood pressure from baseline (123 mmHg) at 0.3 mg/kg administered intravenously; assay type: functional, Canis lupus familiaris; settings: route intravenous; method in brief: as §1
# Canis familiaris [12] = assay: Hemodynamic activity in anesthetized dog as percent change in left ventricular myocardial activity from baseline (2271 mmHg/s) at 0.003 mg/kg administered intravenously; assay type: functional, Canis lupus familiaris, Heart left ventricle; settings: route intravenous; method in brief: as §1
# Canis familiaris [13] = assay: Cardiovascular activity in presence of beta-adrenoceptor blockade in dogs as percent change in blood pressure from base line (116/94 mmHg) at 0.01 mg/kg dose before nadolol administration; -9/-11
# Canis familiaris [14] = assay: Cardiovascular activity in presence of beta-adrenoceptor blockade in dogs as percent change in left ventricular myocardial contractility from base line (1869 mmHg/s) at 0.01 mg/kg dose given 15 min after nadolol; assay type: functional, Canis lupus familiaris, Heart left ventricle
# Canis familiaris [15] = assay: Weight of thrombus after 60 min of 1 ug/kg/min; assay type: functional, Canis lupus familiaris; method in brief: as §2
compound,measurement,setting,value
CC1CC(=O)NN=C1/C=C/c1ccc(-n2ccnc2)cc1.Cl (stereo not given),Change,Canis familiaris [1],-58%
same,Change,Canis familiaris [2],-2%
same,IC50,Homo sapiens [3],1.5 nM
same,IC50,Homo sapiens [4],30 nM
same,Change,Canis familiaris [5],134%
same,Inhibition,Canis familiaris [6],40%
same,Change,Canis familiaris [7],65%
same,Thrombus weight,Canis familiaris [8],10 mg
same,Change,Canis familiaris [9],-10%
same,Dose,Canis familiaris [10],8 µg/kg
same,Change,Canis familiaris [11],-40%
same,Change,Canis familiaris [12],19%
same,Change,Canis familiaris [13],-9%
same,Change,Canis familiaris [14],25%
same,Thrombus weight,Canis familiaris [15],10.7 mg
